Source: ChEMBL document CHEMBL4138319, “Discovery, Synthesis, Pharmacological Profiling, and Biological Characterization of Brintonamides A-E, Novel Dual Protease and GPCR Modulators from a Marine Cyanobacterium” (J Med Chem, 2018)
The source made the active and inactive calls. The calls are words filed in the database; no cut-off is given here. Square brackets hold non-standard residues; d marks the D form. Peptide text beside a SMILES is read from it. * marks the point of attachment. ξ: configuration not given here. X4 = CC[C@H](C)[C@@H](OC(=O)[C@H](Cc1ccccc1)N(C)C)C(=O)*; X3 = CC[C@H](C)[C@@H](OC(=O)/C=C\c1ccccc1)C(=O)*; X5 = CC[C@H](C)[C@@H](OC(=O)C#Cc1ccccc1)C(=O)*; X2 = CC[C@H](C)[C@@H](OC(=O)CCc1ccccc1)C(=O)*; Hmp(2R,3S) = CC[C@H](C)[C@@H](O)C(=O)O; dNMeF = CN[C@H](Cc1ccccc1)C(=O)O; NMeL = CN[C@@H](CC(C)C)C(=O)O; dHiv = CC(C)[C@@H](O)C(=O)O; ξD = NC(CC(=O)O)C(=O)O

Experiments:
Kallikrein-7 [1] = target: T1, Kallikrein-7 (Homo sapiens, UniProt P49862); assay: Inhibition of kallikrein 7 (unknown origin) by fluorescence assay
Method in brief: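 Protease panel screen: 10-dose titrations, 3-fold serial dilution from 100 μM, singlet. Protease activity is followed as the time-course rise in fluorescence from a labeled peptide substrate, and the initial linear slope (signal/min) is analysed.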
Target sequence in this assay (P49862 whole entry): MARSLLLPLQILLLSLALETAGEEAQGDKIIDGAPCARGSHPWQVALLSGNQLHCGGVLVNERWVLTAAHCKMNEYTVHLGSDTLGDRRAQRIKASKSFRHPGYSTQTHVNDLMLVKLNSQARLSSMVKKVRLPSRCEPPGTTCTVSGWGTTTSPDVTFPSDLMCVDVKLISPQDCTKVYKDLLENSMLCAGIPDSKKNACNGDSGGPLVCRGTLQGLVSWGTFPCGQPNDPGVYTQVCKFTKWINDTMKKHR

Caspase-14 = target: T2, Caspase-14 (Homo sapiens, UniProt P31944); assay: Inhibition of human caspase 14 using Ac-WEHD-AMC fluorogenic peptide as substrate by fluorescence assay
T2 sequence (P31944 whole entry): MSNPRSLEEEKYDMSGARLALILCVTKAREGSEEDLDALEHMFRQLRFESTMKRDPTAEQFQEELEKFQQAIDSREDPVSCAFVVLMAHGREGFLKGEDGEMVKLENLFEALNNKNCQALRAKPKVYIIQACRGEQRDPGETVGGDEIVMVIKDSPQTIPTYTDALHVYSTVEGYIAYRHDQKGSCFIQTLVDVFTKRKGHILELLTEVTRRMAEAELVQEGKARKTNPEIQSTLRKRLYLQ
Method in brief: (§1)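 Activity followed as a time course of rising fluorescence from a fluorescently labelled peptide substrate. The initial linear slope (signal/min) was used.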

MDA-MB-231 [2] = assay: Antiproliferative activity against human MDA-MB-231 cells after 48 hrs by MTT assay; type: functional, cell-based
Method in brief: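 MDA-MB-231 cells are grown in DMEM with 10% FBS and seeded at 10,000 cells/well for 24 h. Cells are then exposed to graded compound concentrations or DMSO for 48 h. Viability is measured by MTT.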

Oxytocin receptor = target: T3, Oxytocin receptor (Homo sapiens, UniProt P30559); assay: Antagonist activity at human OXTR expressed in CHOK1 cells assessed as oxytocin-induced beta-arrestin recruitment pre-incubated for 30 mins before oxytocin stimulation for 90 or 180 mins by chemiluminescence method; type: functional, cell-based
T3 sequence (P30559 whole entry): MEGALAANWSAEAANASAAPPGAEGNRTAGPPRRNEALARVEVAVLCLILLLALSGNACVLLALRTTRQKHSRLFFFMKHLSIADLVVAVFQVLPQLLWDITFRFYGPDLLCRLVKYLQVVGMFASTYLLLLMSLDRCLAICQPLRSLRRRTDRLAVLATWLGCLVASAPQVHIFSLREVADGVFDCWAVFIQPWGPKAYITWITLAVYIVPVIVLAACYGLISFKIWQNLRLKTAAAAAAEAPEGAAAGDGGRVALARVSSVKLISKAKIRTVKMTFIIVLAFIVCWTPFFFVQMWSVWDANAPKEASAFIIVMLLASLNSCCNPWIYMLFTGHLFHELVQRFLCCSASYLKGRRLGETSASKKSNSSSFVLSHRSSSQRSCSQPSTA
Method in brief: (§2)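 PathHunter β-arrestin complementation assay, antagonist mode. Cells co-express ProLink-tagged GPCR and enzyme-acceptor-tagged β-arrestin and are pre-incubated with sample for 30 min at 37 °C or room temperature. Dose-response: 10 points, 3-fold dilutions from 20 μM, in duplicate.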

[3] = target: T4, C-C chemokine receptor type 10 (Homo sapiens, UniProt P46092); assay: Antagonist activity at human CCR10 expressed in human U2OS cells assessed as inhibition of CCL27-induced beta-arrestin recruitment pre-incubated for 30 mins before CCL27 stimulation for 90 or 180 mins by chemiluminescence method; type: functional, cell-based; method in brief: as §2
T4 sequence (P46092 whole entry): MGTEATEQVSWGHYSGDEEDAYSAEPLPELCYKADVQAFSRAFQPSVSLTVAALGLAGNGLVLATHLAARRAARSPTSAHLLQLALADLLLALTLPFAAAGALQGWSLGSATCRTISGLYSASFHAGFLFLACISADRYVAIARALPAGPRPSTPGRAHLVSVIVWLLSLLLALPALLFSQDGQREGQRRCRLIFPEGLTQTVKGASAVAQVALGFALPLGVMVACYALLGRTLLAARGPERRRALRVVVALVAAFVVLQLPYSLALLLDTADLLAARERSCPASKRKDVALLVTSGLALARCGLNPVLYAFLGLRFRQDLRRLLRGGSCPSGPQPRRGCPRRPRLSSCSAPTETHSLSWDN

[4] = target: Atypical chemokine receptor 3 (Homo sapiens, UniProt P25106); assay: Agonist activity at human CXCR7 expressed in CHOK1 cells assessed as induction of beta-arrestin recruitment by chemiluminescence method; type: functional, cell-based
Method in brief: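 PathHunter β-arrestin enzyme-fragment complementation assay in cells stably co-expressing ProLink-tagged GPCR and enzyme-acceptor-tagged β-arrestin. Sample is added to cells and incubated 90 or 180 min at 37 °C or room temperature, with 1% final vehicle. Detection reagent is added for 1 h at room temperature and chemiluminescence is read. % activity is taken relative to vehicle and maximal control ligand. Dose-response: 10 points, 3-fold dilutions from 20 μM, in duplicate.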

[5] = target: Somatostatin receptor type 3 (Homo sapiens, UniProt P32745); assay: Antagonist activity at human SSTR3 expressed in HEK293 cells assessed as [Tyr1]-somatostatin 14-induced beta-arrestin recruitment pre-incubated for 30 mins before [Tyr1]-somatostatin 14 stimulation for 90 or 180 mins by chemiluminescence method; type: functional, cell-based; method in brief: as §2
Substance-K receptor = target: T5, Substance-K receptor (Homo sapiens, UniProt P21452); assay: Antagonist activity at human TACR2 expressed in CHOK1 cells assessed as substance P-induced beta-arrestin recruitment pre-incubated for 30 mins before substance P stimulation for 90 or 180 mins by chemiluminescence method; type: functional, cell-based; method in brief: as §2
T5 sequence (P21452 whole entry): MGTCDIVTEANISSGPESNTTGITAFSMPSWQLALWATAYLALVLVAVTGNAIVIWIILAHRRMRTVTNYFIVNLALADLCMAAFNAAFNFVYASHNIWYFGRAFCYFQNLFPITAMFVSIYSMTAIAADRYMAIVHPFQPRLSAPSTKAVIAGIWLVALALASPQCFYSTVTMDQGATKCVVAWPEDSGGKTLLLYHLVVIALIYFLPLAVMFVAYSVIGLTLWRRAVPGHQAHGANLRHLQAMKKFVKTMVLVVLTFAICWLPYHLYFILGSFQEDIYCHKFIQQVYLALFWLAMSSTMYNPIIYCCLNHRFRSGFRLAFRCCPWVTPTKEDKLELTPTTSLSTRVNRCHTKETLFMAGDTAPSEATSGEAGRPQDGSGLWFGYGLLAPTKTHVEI

Kallikrein-7 [6] = target: T1, Kallikrein-7; assay: Inhibition of kallikrein 7 (unknown origin) using fluorescently labeled peptide substrate by fluorescence assay
Method in brief: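 KLK7 follow-up: 10-dose titrations, 3-fold serial dilution from 100 μM, in duplicate, with gabexate mesylate as positive control. Fluorescence from the labeled peptide substrate is monitored over time, and the initial linear slope (signal/min) is used to derive IC50.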
Target sequence in this assay (P49862 30-253 limits assumed): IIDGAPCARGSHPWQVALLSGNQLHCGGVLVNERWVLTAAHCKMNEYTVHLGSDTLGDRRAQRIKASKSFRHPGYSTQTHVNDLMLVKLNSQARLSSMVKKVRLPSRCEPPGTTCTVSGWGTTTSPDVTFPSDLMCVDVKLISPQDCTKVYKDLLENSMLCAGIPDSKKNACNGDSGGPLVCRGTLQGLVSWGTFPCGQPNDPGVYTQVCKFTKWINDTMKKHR

MDA-MB-231 [7] = assay: Antiproliferative activity against human MDA-MB-231 cells assessed as reduction in cell viability at 32 uM after 48 hrs by MTT assay; type: functional
Method in brief: (§3)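 MDA-MB-231 cells seeded at 10,000 cells/well in DMEM with 10% FBS and left 24 h, then exposed to compound or DMSO solvent control for 48 h. Viability read by MTT, compared with solvent control.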

MDA-MB-231 [8] = assay: Antiproliferative activity against human MDA-MB-231 cells assessed as reduction in cell viability at 100 uM after 48 hrs by MTT assay; type: functional; method in brief: as §3
[9] = Inhibition of chymotrypsin (unknown origin) by fluorescence assay; set-up: species or system Homo sapiens
Kallikrein-7 [10] = target: T1, Kallikrein-7; assay: Mixed type inhibition of kallikrein 7 (unknown origin) using fluorescently labeled peptide substrate by fluorescence assay based Michaelis-Menten kinetic plot analysis
Target sequence in this assay (P49862 30-253 limits assumed): as above

Chymase = target: T6, Chymase (Homo sapiens, UniProt P23946); assay: Inhibition of chymase (unknown origin) by fluorescence assay; method in brief: as §1
T6 sequence (P23946 whole entry): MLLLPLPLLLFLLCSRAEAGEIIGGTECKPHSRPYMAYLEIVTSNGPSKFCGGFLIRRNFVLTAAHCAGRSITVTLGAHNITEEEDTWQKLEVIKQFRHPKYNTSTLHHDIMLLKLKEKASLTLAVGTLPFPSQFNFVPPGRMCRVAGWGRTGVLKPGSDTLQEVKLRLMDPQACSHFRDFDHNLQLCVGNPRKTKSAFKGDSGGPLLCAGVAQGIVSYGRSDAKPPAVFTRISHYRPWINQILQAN

MDA-MB-231 [11] = assay: Antimigratory activity against human MDA-MB-231 cells at 10 uM after 48 hrs by transwell migration assay relative to control; type: functional
[12] = Homo sapiens, MDA-MB-231, 48 h, read-out: IC50

Somatostatin receptor type 3, sequence (P32745 whole entry): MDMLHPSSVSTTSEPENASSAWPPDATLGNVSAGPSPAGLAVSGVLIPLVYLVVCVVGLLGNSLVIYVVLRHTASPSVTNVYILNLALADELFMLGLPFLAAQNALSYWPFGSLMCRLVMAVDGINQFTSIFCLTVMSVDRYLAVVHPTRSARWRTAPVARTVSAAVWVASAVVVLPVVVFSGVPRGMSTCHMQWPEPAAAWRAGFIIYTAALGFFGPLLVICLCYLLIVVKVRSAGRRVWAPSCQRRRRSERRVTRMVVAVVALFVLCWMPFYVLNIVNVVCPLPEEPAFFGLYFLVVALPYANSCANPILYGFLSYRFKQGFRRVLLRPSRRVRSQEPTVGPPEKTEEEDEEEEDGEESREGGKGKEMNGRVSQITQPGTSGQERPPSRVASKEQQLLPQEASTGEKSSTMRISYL
Atypical chemokine receptor 3, sequence (P25106 whole entry, the tested form may be a part): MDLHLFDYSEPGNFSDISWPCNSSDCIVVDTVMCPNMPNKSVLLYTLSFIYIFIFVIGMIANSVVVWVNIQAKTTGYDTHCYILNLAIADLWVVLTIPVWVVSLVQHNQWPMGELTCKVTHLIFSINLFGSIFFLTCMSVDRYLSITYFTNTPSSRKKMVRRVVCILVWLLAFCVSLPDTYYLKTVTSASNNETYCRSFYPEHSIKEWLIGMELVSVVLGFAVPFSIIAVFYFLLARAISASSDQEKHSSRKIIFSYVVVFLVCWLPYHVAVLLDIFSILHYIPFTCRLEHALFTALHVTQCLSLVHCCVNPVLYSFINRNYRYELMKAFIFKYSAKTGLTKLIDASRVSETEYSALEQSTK

SMILES | IC50 (Kallikrein-7 [1]) | IC50 (Caspase-14) | IC50 (MDA-MB-231 [2]; mda-mb-231) | IC50 (Oxytocin receptor) | IC50 [3] | EC50 [4] | IC50 [5] | IC50 (Substance-K receptor) | inhibition (Kallikrein-7 [6]) | Activity (MDA-MB-231 [7]) | IC50 (MDA-MB-231 [2]; [12]) | Activity (MDA-MB-231 [8]) | IC50 [9] | inhibition (Kallikrein-7 [10]) | IC50 (Chymase) | Activity (MDA-MB-231 [11])
CCOC(=O)c1ccc(OC(=O)CCCCCNC(=N)N)cc1 | 20.4 µM | – | – | – | – | – | – | – | – | – | – | – | – | – | – | –
CC[C@H](C)[C@H](N)C(=O)N[C@@H](CCC(=O)O)C(=O)N[C@H](C(=O)NC(C=O)CC(=O)O)[C@@H](C)O (some centres not stated) (H-IET[ξD]-aldehyde) | – | 7.28 µM | – | – | – | – | – | – | – | – | – | – | – | – | – | –
COC(=O)[C@@H]1CCCN1C(=O)[C@@H](Cc1ccccc1)N(C)C(=O)[C@H](C)NC(=O)[C@H](CC(C)C)N(C)C(=O)CNC(=O)[C@@H]1CCCN1C(=O)[C@H](O)C(C)C (H-[dHiv]PG[NMeL]A[dNMeF]P-OMe) | – | – | Not Active | > 20 µM | > 20 µM | > 20 µM | > 20 µM | > 20 µM | Active | – | – | – | – | – | – | –
CC[C@H](C)[C@@H](OC(=O)CCc1ccccc1)C(=O)N1CCC[C@H]1C(=O)NCC(=O)N(C)[C@@H](CC(C)C)C(=O)N[C@@H](C)C(=O)N(C)[C@H](Cc1ccccc1)C(=O)N1CCC[C@H]1C(=O)OC (X2-PG[NMeL]A[dNMeF]P-OMe) | – | – | – | 5.32 µM | 3.14 µM | 7.81 µM | > 20 µM | 3.22 µM | Active | 50% | – | – | – | – | – | –
CC[C@H](C)[C@@H](OC(=O)/C=C\c1ccccc1)C(=O)N1CCC[C@H]1C(=O)NCC(=O)N(C)[C@@H](CC(C)C)C(=O)N[C@@H](C)C(=O)N(C)[C@H](Cc1ccccc1)C(=O)N1CCC[C@H]1C(=O)OC (X3-PG[NMeL]A[dNMeF]P-OMe) | – | – | – | 5.76 µM | 2.71 µM | 5.92 µM | > 20 µM | 4.61 µM | Active | – | 14.9 µM | – | – | – | – | –
CC[C@H](C)[C@@H](OC(=O)[C@H](Cc1ccccc1)N(C)C)C(=O)N1CCC[C@H]1C(=O)NCC(=O)N(C)[C@@H](CC(C)C)C(=O)N[C@@H](C)C(=O)N(C)[C@H](Cc1ccccc1)C(=O)N1CCC[C@H]1C(=O)OC (X4-PG[NMeL]A[dNMeF]P-OMe) | – | – | – | > 20 µM | > 20 µM | 10.5 µM | 6.11 µM | 5.51 µM | Active | – | – | 50% | – | – | – | –
CC[C@H](C)[C@@H](OC(=O)C#Cc1ccccc1)C(=O)N1CCC[C@H]1C(=O)NCC(=O)N(C)[C@@H](CC(C)C)C(=O)N[C@@H](C)C(=O)N(C)[C@H](Cc1ccccc1)C(=O)N1CCC[C@H]1C(=O)OC (X5-PG[NMeL]A[dNMeF]P-OMe) | – | – | – | > 20 µM | > 20 µM | > 20 µM | > 20 µM | > 20 µM | Active | – | 60 µM | – | – | – | – | –
CC[C@H](C)[C@@H](O)C(=O)N1CCC[C@H]1C(=O)NCC(=O)N(C)[C@@H](CC(C)C)C(=O)N[C@@H](C)C(=O)N(C)[C@H](Cc1ccccc1)C(=O)N1CCC[C@H]1C(=O)OC ({Hmp(2R,3S)}-PG[NMeL]A[dNMeF]P-OMe) | 22.1 µM | 50.3 µM | Not Active | > 20 µM | > 20 µM | > 20 µM | > 20 µM | > 20 µM | Active | – | – | – | 8.98 µM | Active | 101 µM | inactive
CC(C)C[C@H](NC(=O)[C@@H](NC(=O)N[C@@H](Cc1ccccc1)C(=O)O)C1CCNC(=N)N1)C(=O)N[C@H](C=O)Cc1ccccc1 (some centres not stated) [CHYMOSTATIN] | – | – | – | – | – | – | – | – | – | – | – | – | 0.00031 µM | – | 0.00936 µM | –
